# Assay results from different studies.
# PROC: Vitamin K-dependent protein C (PROC, Homo sapiens, UniProt P04070)
# PFF0160c: Dihydroorotate dehydrogenase (quinone), mitochondrial (PFF0160c, Plasmodium falciparum, UniProt Q08210)
# PFF0160c E182D: Dihydroorotate dehydrogenase (quinone), mitochondrial (PFF0160c, Plasmodium falciparum, UniProt Q08210, E182D)
Compound,target,test,IC50 [µM]
O=S(=O)(O)c1nc2ccccc2[nH]1,"racE (Bacillus subtilis, UniProt P94556, N75L)","enzyme activity, inhibitor, absorbance",198
O=C(CCCC(=O)N1CCN(C(=O)c2cc(Cc3n[nH]c(=O)c4ccccc34)ccc2F)CC1)NCCNC(=O)C1CC2C=CC1C2 (stereo not drawn),"Poly [ADP-ribose] polymerase 1 (PARP1, Homo sapiens, UniProt P09874)","enzyme activity, inhibitor",0.0101
CC(C)C[C@@H]1C(=O)N[C@H]([C@@H](C)O)C(=O)N[C@H](C)[C@@H](C)C(=O)O[C@@H](Cc2ccccc2)C(=O)N(C)[C@@H](C(C)C)C(=O)N2CCC[C@H]2C(=O)N(C)[C@H](Cc2ccccc2)C2=N[C@@H](CS2)C(=O)N[C@H](C)C2=N[C@@H](CS2)C(=O)N1C,PROC,"enzyme activity, inhibitor",66.6
Cc1nc(Nc2ccc(C(F)(F)F)cc2)c2c(C)noc2n1,PFF0160c,"enzyme activity, inhibitor, absorbance",0.068
Cc1c(Cc2ccc(C(F)(F)F)nc2)c[nH]c1C(=O)NC(C)c1cc(C(N)=O)[nH]n1 (stereo not drawn),PFF0160c,"enzyme activity, inhibitor, absorbance",0.35
CC(=O)c1c(Nc2c(C)cc(C)cc2C)oc(C)cc1=O,PFF0160c E182D,"enzyme activity, inhibitor, absorbance",0.659
CC(CCc1ccccc1)NC(C)C(O)c1ccc(O)cc1 (stereo not drawn),"Kappa-type opioid receptor (OPRK1, Homo sapiens, UniProt P41145)","ligand displacement, radioligand",4.98
CCNC(=O)c1ccc(-n2nc(C)cc2-c2ccccc2)cc1,PFF0160c,"enzyme activity, inhibitor, absorbance",0.74
Cc1nc(NC2CCc3ccc(Cl)cc3C2)c2c(C)noc2n1 (stereo not drawn),PFF0160c,"enzyme activity, inhibitor, absorbance",0.017
Cc1cc(Nc2ccc3c(c2)CCC3)n2ncnc2n1,PFF0160c E182D,"enzyme activity, inhibitor, absorbance",> 10
Cc1nc(NC2CCc3ccc(Br)cc3C2)c2c(C)noc2n1 (stereo not drawn),PFF0160c,"enzyme activity, inhibitor, absorbance",0.022
CNC(=O)[C@H](C)NC(=O)c1[nH]cc(Cc2ccc(C(F)(F)F)nc2)c1C,PFF0160c,"enzyme activity, inhibitor, absorbance",39
CCc1nc2nc(C)cc(Nc3ccc4c(c3)OCCO4)n2n1,PFF0160c,"enzyme activity, inhibitor, absorbance",0.492
CC[C@H]1NC(=O)[C@@H]2CSC(=N2)[C@@H](Cc2ccccc2)N(C)C(=O)[C@@H]2CCCN2C(=O)[C@H](C(C)C)N(C)C(=O)[C@H](Cc2ccccc2)OC(=O)[C@H](C)[C@@H](C)NC(=O)[C@@H]([C@@H](C)O)NC(=O)[C@@H](CC(C)C)N(C)C(=O)[C@@H]2CSC1=N2,PROC,"enzyme activity, inhibitor",79
Cn1cc(-c2ccc(-n3ccc(OCc4ccc(Cl)cn4)cc3=O)cn2)cn1,PFF0160c E182D,"enzyme activity, inhibitor, absorbance",7.02
Cc1nc(Nc2ccc(C(F)(F)F)nc2)c2c(C)noc2n1,PFF0160c,"enzyme activity, inhibitor, absorbance",0.15
COc1ccccc1C1CN(CCNC(=O)c2nc(C)c[nH]2)Cc2ccccc2O1 (stereo not drawn),PFF0160c,"enzyme activity, inhibitor, absorbance",3.01
Cc1c(Cc2ccc(C(F)(F)F)nc2)c[nH]c1C(=O)NC(C)c1nc[nH]n1 (stereo not drawn),PFF0160c,"enzyme activity, inhibitor, absorbance",> 100
Cc1nc(Nc2ccc(C)c(Cl)c2)c2c(C)noc2n1,PFF0160c,"enzyme activity, inhibitor, absorbance",0.13
Cc1cc(C(C)NC(=O)c2[nH]cc(-c3n[nH]c4cc(C(F)(F)F)ccc34)c2C)no1 (stereo not drawn),PFF0160c,"enzyme activity, inhibitor, absorbance",> 100
CCc1nc2nc(C)cc(Nc3ccc(F)c(Cl)c3)n2n1,PFF0160c E182D,"enzyme activity, inhibitor, absorbance",> 10
CCOC(=O)c1[nH]cc(Cc2cccc3ncoc23)c1C,PFF0160c,"enzyme activity, inhibitor, absorbance",0.1
CCCCCNC(=N)N/N=C/c1c[nH]c2ccc(OC)cc12,"5-hydroxytryptamine receptor 2A (HTR2A, Homo sapiens, UniProt P28223)","calcium signal, antagonist, fluorescence",1.5
Cc1c(C(=O)NC(C)c2nc[nH]n2)[nH]c(Cl)c1Cc1ccc(C(F)(F)F)nc1 (stereo not drawn),PFF0160c,"enzyme activity, inhibitor, absorbance",> 100
CN(C)S(=O)(=O)c1ccc(Sc2ccccc2)c(C(=O)N2CCCC(C(N)=O)C2)c1 (stereo not drawn),PFF0160c E182D,"enzyme activity, inhibitor, absorbance",2.56
Cc1c(C2(c3ccc(C(F)(F)F)cc3F)CC2)c[nH]c1C(=O)NC(C)c1nc[nH]n1 (stereo not drawn),PFF0160c,"enzyme activity, inhibitor, absorbance",> 100
Cc1nc(Nc2ccc(S(F)(F)(F)(F)F)cc2)c2c(C)noc2n1,PFF0160c,"enzyme activity, inhibitor, absorbance",0.036
